# From ChEMBL document CHEMBL1126715, “Synthesis and tissue distribution of (m-[125I]iodobenzyl)trozamicol ([125I]MIBT): potential radioligand for mapping central cholinergic innervation” (J Med Chem, 1993)
# Columns and labels:
# Rattus norvegicus [1] = organism: Rattus norvegicus; assay: Ratio of tissue distribution between rat heart and blood after 60 min; type: ADME, organism-based; settings: other tissue, 1 h
# Procedure, shortened: (§1)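 Male Wistar rats (200-350 g) under ether anesthesia; radiotracer (3-5 μCi in 0.1 mL 50% aqueous ethanol) given iv. At 5, 30, 60 and 180 min, blood was drawn by cardiac puncture and animals were killed by cardiectomy. Organs were weighed and γ-counted against a 1:100 dilution of the injected dose. Results are given as % injected dose/g tissue; ratios are taken between tissue levels.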
# Rattus norvegicus [2] = organism: Rattus norvegicus; assay: Tissue distribution in rat blood after 180 minutes (n=3); type: ADME, organism-based; settings: in vivo, 3 h; procedure, shortened: as §1
# Rattus norvegicus [3] = organism: Rattus norvegicus; assay: Tissue distribution in rat gonads after 30 minutes (n=3); type: ADME, organism-based, Gonad; settings: in vivo, 0.5 h; procedure, shortened: as §1
# Rattus norvegicus [4] = organism: Rattus norvegicus; assay: Tissue distribution in rat gonads after 5 minutes (n=3); type: ADME, organism-based, Gonad; settings: in vivo; procedure, shortened: as §1
# Rattus norvegicus [5] = organism: Rattus norvegicus; assay: Effect of vesamicol on the accumulation in rat spleen in group 1 (n=3); type: ADME, organism-based; settings: in vivo
# Procedure, shortened: (§2)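 Male Wistar rats (n = 4/group) given iv vehicle (100 μL 50% aqueous EtOH) or dl-vesamicol (1.01 μmol/kg); 15 min later iv radiotracer (2.0 μCi in 100 μL 50% aqueous EtOH); killed 30 min post-tracer. Blood by cardiac puncture, organs weighed and γ-counted vs 1:100 injected-dose dilution; % dose/g tissue (range); tissue/blood ratios.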
# Rattus norvegicus [6] = organism: Rattus norvegicus; assay: Effect of vesamicol on the accumulation in rat lung in group 1 (n=3); type: ADME, organism-based; settings: in vivo; procedure, shortened: as §2
# Rattus norvegicus [7] = organism: Rattus norvegicus; assay: Ratio of tissue distribution between rat brain and blood after 5 min; type: ADME, organism-based; settings: brain, 5 min
# Procedure, shortened: (§3)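 Male Wistar rats (200-350 g) under ether anesthesia, iv radiotracer (3-5 μCi in 0.1 mL 50% aqueous ethanol). At 5, 30, 60, 180 min blood taken by cardiac puncture, animal killed by cardiectomy; organs weighed, γ-counted against 1:100 injected-dose dilution; % injected dose/g tissue; brain/blood ratio.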
# Rattus norvegicus [8] = organism: Rattus norvegicus; assay: Effect of vesamicol on the accumulation in rat liver in group 2 (n=3); type: ADME, organism-based; settings: in vivo
# Rattus norvegicus [9] = organism: Rattus norvegicus; assay: Tissue distribution in rat gonads after 180 minutes (n=3); type: ADME, organism-based, Gonad; settings: in vivo, 3 h; procedure, shortened: as §1
# [10] = Ratio of tissue distribution between rat heart and blood after 180 min; type: ADME, organism-based; procedure, shortened: as §1
# [11] = Ratio of effect of vesamicol on the accumulation between rat heart and blood in group 1; type: ADME, organism-based; procedure, shortened: as §2
# Rattus norvegicus [12] = organism: Rattus norvegicus; assay: Ratio of tissue distribution between rat heart and blood after 5 min; type: ADME, organism-based; settings: other tissue, 5 min; procedure, shortened: as §1
# Rattus norvegicus [13] = organism: Rattus norvegicus; assay: Tissue distribution in rat liver after 180 minutes (n=3); type: ADME, organism-based; settings: in vivo, 3 h
# Procedure, shortened: (§4)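 Male Wistar rats (200-350 g) under ether, iv [125I]tracer (3-5 μCi in 0.1 mL 50% aqueous EtOH). At 5, 30, 60 or 180 min, blood taken by cardiac puncture and the rat killed by cardiectomy. Organs weighed and γ-counted against 1:100 dilutions of the injected dose; results in % injected dose/g, with range.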
# Rattus norvegicus [14] = organism: Rattus norvegicus; assay: Tissue distribution in rat spleen after 5 minutes (n=3); type: ADME, organism-based; settings: in vivo; procedure, shortened: as §4
# Rattus norvegicus [15] = organism: Rattus norvegicus; assay: Effect of vesamicol on the accumulation in rat brain in group 1 (n=3); type: ADME, organism-based; settings: in vivo; procedure, shortened: as §2
# Rattus norvegicus [16] = organism: Rattus norvegicus; assay: Tissue distribution in rat blood after 30 minutes (n=3); type: ADME, organism-based; settings: in vivo, 0.5 h; procedure, shortened: as §1
# Rattus norvegicus [17] = organism: Rattus norvegicus; assay: Tissue distribution in rat thyroid after 5 minutes (n=3); type: ADME, organism-based, Thyroid gland; settings: in vivo; procedure, shortened: as §4
# Rattus norvegicus [18] = organism: Rattus norvegicus; assay: Tissue distribution in rat spleen after 60 minutes (n=3); type: ADME, organism-based; settings: in vivo, 1 h; procedure, shortened: as §1
# Rattus norvegicus [19] = organism: Rattus norvegicus; assay: Tissue distribution in rat heart after 180 minutes (n=3); type: ADME, organism-based; settings: in vivo, 3 h; procedure, shortened: as §1
# Rattus norvegicus [20] = organism: Rattus norvegicus; assay: Effect of vesamicol on the accumulation in rat muscle in group 2 (n=3); type: ADME, organism-based, Muscle tissue; settings: in vivo; procedure, shortened: as §2
# Rattus norvegicus [21] = organism: Rattus norvegicus; assay: Ratio of tissue distribution between rat brain and blood after 30 min; type: ADME, organism-based; settings: 0.5 h; procedure, shortened: as §3
# Rattus norvegicus [22] = organism: Rattus norvegicus; assay: Tissue distribution in rat liver after 30 minutes (n=3); type: ADME, organism-based; settings: in vivo, 0.5 h; procedure, shortened: as §1
# Rattus norvegicus [23] = organism: Rattus norvegicus; assay: Tissue distribution in rat liver after 60 minutes (n=3); type: ADME, organism-based; settings: in vivo, 1 h; procedure, shortened: as §1
# Rattus norvegicus [24] = organism: Rattus norvegicus; assay: Tissue distribution in rat kidney after 30 minutes (n=3); type: ADME, organism-based; settings: in vivo, 0.5 h; procedure, shortened: as §1
# Rattus norvegicus [25] = organism: Rattus norvegicus; assay: Effect of vesamicol on the accumulation in rat lung in group 2 (n=3); type: ADME, organism-based; settings: in vivo
# Rattus norvegicus [26] = organism: Rattus norvegicus; assay: Tissue distribution in rat muscle after 180 minutes (n=3); type: ADME, organism-based; settings: in vivo, 3 h; procedure, shortened: as §1
# Rattus norvegicus [27] = organism: Rattus norvegicus; assay: Tissue distribution in rat thyroid after 180 minutes (n=3); type: ADME, organism-based, Thyroid gland; settings: in vivo, 3 h; procedure, shortened: as §1
# Rattus norvegicus [28] = organism: Rattus norvegicus; assay: Tissue distribution in rat heart after 30 minutes (n=3); type: ADME, organism-based; settings: in vivo, 0.5 h; procedure, shortened: as §4
# Rattus norvegicus [29] = organism: Rattus norvegicus; assay: Effect of vesamicol on the accumulation in rat thyroid in group 1 (n=3); type: ADME, organism-based, Thyroid gland; settings: in vivo; procedure, shortened: as §2
# Rattus norvegicus [30] = organism: Rattus norvegicus; assay: Effect of vesamicol on the accumulation in rat brain in group 2 (n=3); type: ADME, organism-based; settings: in vivo
# Rattus norvegicus [31] = organism: Rattus norvegicus; assay: Tissue distribution in rat lung after 30 minutes (n=3); type: ADME, organism-based; settings: in vivo, 0.5 h; procedure, shortened: as §1
# Rattus norvegicus [32] = organism: Rattus norvegicus; assay: Ratio of tissue distribution between rat brain and blood after 60 min; type: ADME, organism-based; settings: 1 h; procedure, shortened: as §1
# Rattus norvegicus [33] = organism: Rattus norvegicus; assay: Effect of vesamicol on the accumulation in rat gonads in group 2 (n=3); type: ADME, organism-based; settings: in vivo; procedure, shortened: as §2
# Rattus norvegicus [34] = organism: Rattus norvegicus; assay: Effect of vesamicol on the accumulation in rat gonads in group 1 (n=3); type: ADME, organism-based; settings: in vivo
# Rattus norvegicus [35] = organism: Rattus norvegicus; assay: Tissue distribution in rat brain after 180 minutes (n=3); type: ADME, organism-based; settings: in vivo, 3 h; procedure, shortened: as §4
# Rattus norvegicus [36] = organism: Rattus norvegicus; assay: Effect of vesamicol on the accumulation in rat heart in group 1 […]; type: ADME, organism-based; settings: in vivo; procedure, shortened: as §2
compound,measurement,setting,value
O[C@@H]1CCN(Cc2cccc([125I])c2)C[C@H]1N1CCC(c2ccccc2)CC1 (stereo in doubt; (-)),Ratio,Rattus norvegicus [1],5.97
same,Dose/g,Rattus norvegicus [2],0.1%
same,Dose/g,Rattus norvegicus [3],0.23%
same,Dose/g,Rattus norvegicus [4],0.19%
same,Dose/g,Rattus norvegicus [5],1.05%
same,Dose/g,Rattus norvegicus [6],2.36%
same,Ratio,Rattus norvegicus [7],4.27
same,Dose/g,Rattus norvegicus [8],1.89%
same,Dose/g,Rattus norvegicus [9],0.2%
same,Kp at 3 h,[10],5.32
same,Kp,[11],2.75
same,Ratio,Rattus norvegicus [12],6.07
same,Dose/g,Rattus norvegicus [13],2.23%
same,Dose/g,Rattus norvegicus [14],1.04%
same,Dose/g,Rattus norvegicus [15],0.68%
same,Dose/g,Rattus norvegicus [16],0.11%
same,Dose/g,Rattus norvegicus [17],2.67%
same,Dose/g,Rattus norvegicus [18],1.17%
same,Dose/g,Rattus norvegicus [19],0.5%
same,Dose/g,Rattus norvegicus [20],0.16%
same,Ratio,Rattus norvegicus [21],9.06
same,Dose/g,Rattus norvegicus [22],2.35%
same,Dose/g,Rattus norvegicus [23],2.63%
same,Dose/g,Rattus norvegicus [24],3.53%
same,Dose/g,Rattus norvegicus [25],1.59%
same,Dose/g,Rattus norvegicus [26],0.27%
same,Dose/g,Rattus norvegicus [27],11.55%
same,Dose/g,Rattus norvegicus [28],0.75%
same,Dose/g,Rattus norvegicus [29],2.62%
same,Dose/g,Rattus norvegicus [30],0.34%
same,Dose/g,Rattus norvegicus [31],3.21%
same,Ratio,Rattus norvegicus [32],8.51
same,Dose/g,Rattus norvegicus [33],0.16%
same,Dose/g,Rattus norvegicus [34],0.15%
same,Dose/g,Rattus norvegicus [35],0.92%
same,Dose/g,Rattus norvegicus [36],0.59%
